# Screens as filed in PubChem.
# Only some compounds are listed: those with a hit (about 2.9% of all), similar ones and a draw of the others.
# S100A4 inh HTS = inhibitors of S100A4-myosin IIA peptide binding, primary screen, biochemical, fluorescence polarization, TAMRA-MyoIIA peptide; Protein S100-A4 (Homo sapiens), P26447; inhibition, % at 10.7 µM; 360,000 tested, 0.14% active;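 active = mean inhibition of at least 70% across replicates, with every replicate also reaching that level; inconclusive = mean inhibition reaches 70% but some replicates fall short; inactive = mean inhibition below 70%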
# Target sequence (P26447 whole entry, looked up): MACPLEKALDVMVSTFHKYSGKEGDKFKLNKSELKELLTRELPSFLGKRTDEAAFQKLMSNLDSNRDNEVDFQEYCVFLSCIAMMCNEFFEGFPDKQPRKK
#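 System – human S100A4 monomer protein, biochemical binding assay · Buffer or medium – Calcium-containing HEPES buffer, pH 7.2 · Timing – 5 min between mix addition and reading · Also added – TAMRA-labelled myosin IIA heavy-chain peptide probe, 5 nM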
# SIRT5 inh = SIRT5 desuccinylase inhibitors, primary screen, biochemical, fluorescence imaging, single point, set 5. NAD-dependent protein deacylase sirtuin-5, mitochondrial (Homo sapiens), Q9NXA8. 330,000 tested, 1.1% active. AID 652115, 2013. inhibition, % at 15 µM. Purified SirT5, succinyl-peptide AMC, trypsin-coupled fluorescence; in the data active = inhibition above about 15%; inconclusive = no clear call, values can overlap the other calls
# Target sequence (Q9NXA8 whole entry, looked up): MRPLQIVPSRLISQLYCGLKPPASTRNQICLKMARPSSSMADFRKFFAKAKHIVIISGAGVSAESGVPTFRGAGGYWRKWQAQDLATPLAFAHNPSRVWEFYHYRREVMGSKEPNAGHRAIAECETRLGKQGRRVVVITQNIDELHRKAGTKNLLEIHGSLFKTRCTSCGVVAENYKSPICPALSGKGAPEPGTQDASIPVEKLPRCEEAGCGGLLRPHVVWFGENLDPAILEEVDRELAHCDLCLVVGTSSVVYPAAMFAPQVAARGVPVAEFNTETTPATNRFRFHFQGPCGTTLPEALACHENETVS
# CAL PDZ FP-1 = untagged CAL PDZ binding inhibitors, primary screen, biochemical, fluorescence polarization, HTS; Golgi-associated PDZ and coiled-coil motif-containing protein (Homo sapiens), Q9HD26; purified CAL PDZ, TMR-peptide fluorescence polarization, 1 h; inhibition, % at 24.9 µM; 300,000 tested, 0.92% active; AID 602252, 2012;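 active = mean inhibition of at least 30% with at least half of replicates also reaching 30%; inconclusive = no clear call, values can overlap the other calls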;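 also: 0% = DMSO neutral control and 100% = excess unlabeled competitor peptide PRC23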
# DENV2 CPE = inhibitors of DENV2 cytopathic effect, primary screen, cell-based, plate reader, single concentration; 350,000 tested, 1.7% active; DENV2-infected cells, cytopathic effect rescue; CPE inhibition, % at 9.99 µM; AID 651640, 2012; in the data active = CPE inhibition above about 20%, passing the limit was not always enough; inconclusive = no clear call, values can overlap the other calls; tested in BHK-21 cells;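 also: 0% = median of neutral control wells and 100% = median of positive control wells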
# ERAP1 inh = human ERAP1 aminopeptidase inhibitors, primary screen, biochemical, single point, plate reader. inhibition, % at 10.7 µM. recombinant ERAP1, Leu-AMC fluorescence, 60 min. 340,000 tested, 0.15% active. Endoplasmic reticulum aminopeptidase 1 (Homo sapiens), Q9NZ08;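 active = mean replicate inhibition of at least 30%, or all replicates individually reaching that 30% level; inactive = mean below 30% and not every replicate reaching it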;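 also: 0% = neutral control wells and 100% = L-leucinethiol positive control wells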
# CAL PDZ FP-2 = CAL PDZ peptide-binding inhibitors, primary screen, biochemical, fluorescence polarization, Cer-tagged CAL PDZ, HTS; inhibition, % at 20 µM; Golgi-associated PDZ and coiled-coil motif-containing protein (Homo sapiens), Q9HD26; purified CAL PDZ, TMR-peptide fluorescence polarization, 1 h; 330,000 tested, 0.02% active;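 active = highest replicate inhibition of at least 40%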;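 also: plate controls were DMSO neutral control wells for no effect and unlabeled competitor peptide control wells for full effect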
#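 Material – purified CerCALP PDZ construct · Detection – FP readout, S and P plane fluorescence · Measure – percent inhibition from loss of millipolarization · Controls – unlabelled peptide for full inhibition, DMSO wells as neutral · Probe or stimulus – TMR-labelled reporter peptide T*-PRC34 bound in PDZ groove · Times – 1 h at RT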
# An asterisk follows results filed as active; ? = inconclusive; . = no result given.
SMILES,S100A4 inh HTS,SIRT5 inh,CAL PDZ FP-1,DENV2 CPE,ERAP1 inh,CAL PDZ FP-2
Cn1nnnc1Sc1ccc([N+](=O)[O-])cc1Cl,7.2,17.0*,2.6,.,0.9,1.0
O=C(Nc1nc(-c2ccc(Cl)cc2Cl)cs1)c1ccc(OCC2CCCO2)cc1 (centres undefined),-0.2,111.7*,-4.6,-0.6,3.3,-2.3
CCOC(=O)C1(CCOc2ccccc2)CCN(Cc2cnc(SC)nc2)CC1,-0.3,-8.7,45.8*,5.9,-3.3,-1.0
C[C@@H]1CCCCO[C@H](CN(C)S(=O)(=O)c2cccs2)[C@@H](C)CN([C@@H](C)CO)C(=O)c2cc(NC(=O)CCC(F)(F)F)ccc2O1,-4.5,6.3,.,?,4.2,.
CO[C@H]1CN(C)C(=O)c2cc(NS(C)(=O)=O)ccc2OC[C@H](C)N(C(=O)CC2CC2)C[C@@H]1C,-1.0,-1.2,.,-2.4,-1.6,.
Nc1c(C=C2C=CC(=O)C=C2)c(=O)nc2sc(CC(=O)N3CCCCC3)nn12,-5.4,39.8*,-4.6,3.6,0.9,-2.4
C[C@@H]1CN([C@H](C)CO)C(=O)c2cc(NC(=O)NC3CCCCC3)ccc2O[C@H]1CN(C)C(=O)Nc1ccc(F)cc1,-0.1,-1.0,.,2.4,-0.5,.
C[C@H]1CN([C@@H](C)CO)C(=O)c2cc(NC(=O)C3CC3)ccc2O[C@H]1CN(C)Cc1ccc2c(c1)OCO2,-0.4,2.6,.,5.6,4.4,.
Cc1ccc(N2C3=C(C(=O)CC(C)(C)C3)C(c3cn(C)nc3C)C3=C2CC(C)(C)CC3=O)cc1,112.2*,-1.2,3.4,-1.5,10.0,0.2
COc1ccc(-c2ccc3c(c2)[C@H]2[C@H](CCN2C(=O)CN2CCOCC2)[C@@H](CO)N3)cc1,11.9,-1.5,.,100.1*,0.8,.
CC1(c2ccc3ccccc3c2)CCC(=O)O1 (centres undefined),-0.8,-2.9,4.3,22.1*,0.3,0.0
CCCNC(=O)Nc1ccc2c(c1)OC[C@@H](C)N(C(=O)C1CC1)C[C@@H](C)[C@@H](OC)CN(C)C2=O,13.7,4.3,.,3.1,1.8,.
C[C@H](CO)N1C[C@H](C)[C@H](CN(C)C(=O)Nc2ccc3c(c2)OCO3)Oc2ccc(NC(=O)c3ccncc3)cc2CC1=O,2.0,-3.0,.,8.3,-0.4,.
C[C@@H]1CN([C@H](C)CO)C(=O)Cc2cc(NC(=O)Nc3ccccc3)ccc2O[C@@H]1CN(C)C(=O)NC1CCCCC1,6.9,-5.8,.,34.8*,-2.8,.
C[C@H]1CN([C@@H](C)CO)C(=O)c2cc(NC(=O)Cc3cn(C)c4ccccc34)ccc2O[C@H]1CN(C)S(=O)(=O)c1cn(C)cn1,19.7,-1.5,.,-3.3,3.8,.
CC(NC(=O)c1c(N)[nH]c(C(=O)c2ccccc2)c1-c1ccccc1Br)c1cccc2ccccc12 (centres undefined),-5.8,-0.1,.,5.5,0.2,.
COC(=O)c1ccc(Cn2nc(C)cc2C)cc1,.,.,112.1*,.,.,.
CCCNC(=O)C[C@@H]1CC[C@@H]2[C@H](COC[C@H](O)CN2Cc2ccncc2)O1,13.4,-1.1,.,-4.7,-0.4,.
N/N=C(/Cc1nc2ccccc2[nH]1)c1ccc([N+](=O)[O-])cc1,-2.7,-0.7,73.5*,3.4,3.6,0.0
C[C@H](O)C#Cc1ccc([C@H]2[C@@H](CO)N3CCCCN(CC4CC4)C[C@H]23)cc1,44.7,-2.6,.,22.5*,1.0,.
CN(C)c1ccc(/C=[N+](\[O-])C2N(c3ccccc3)C(=S)SC2(C)C)cc1 (centres undefined),1.7,-1.9,-3.9,-1.2,-2.4,0.5
CC(NC(=O)c1ccncc1)C(c1cccs1)N1CCOCC1 (centres undefined),8.8,19.9*,-0.3,-9.5,-3.1,-2.5
N#CC1=C(N)Oc2n[nH]c(-c3cccnc3)c2C1c1ccc([N+](=O)[O-])o1 (centres undefined),-3.3,1.0,51.3*,6.3,3.1,-5.4
Cc1ccc(NC(=O)c2ccc(-n3cncn3)c([N+](=O)[O-])c2)cc1,.,.,0.2,.,.,-3.2
Cc1ccccc1N1C(=O)Cc2ccccc2C1=O,-1.0,-0.1,-6.3,-2.8,3.9,-2.0
